Data set [1] is described as follows: Conversion rate by hydrolysis of compound in plasma after 4 hr at a pH of 7.4. Format: ADME, cell-free. Particulars: pH 7.4, read-out: Conversion rate.
Data set [2] is described as follows: Conversion rate by hydrolysis of compound […] after 2 hr at a pH of 1.0. Format: ADME, cell-free. Conditions: pH 1; read-out: Conversion rate. The essentials:
(§1)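 Prodrug from a 10 mM DMSO stock, diluted to 4 μM final in 0.4 N HClO4 and held at room temperature. Aliquots were taken at intervals. Free 1 was measured by RIA: p-benzoquinone derivatization for 30 min, then rabbit antiserum and 125I tracer. Hydrolysis % is the measured 1 as a percent of the level for complete hydrolysis.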

Data set [3] is described as follows: Conversion rate by hydrolysis of compound in plasma after 6 hr. Format: ADME, cell-free. Conditions: read-out: Conversion rate. Put shortly: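 Male Swiss mice (20–25 g) were given 24 μmol/kg prodrug orally in 1% methyl cellulose and decapitated at 0.5, 1, 3 or 6 h. Plasma HClO4 extracts were assayed by RIA for free 1, with total 1 measured after heating at 95 °C for 30 min. Value is AUCplasma(1)/[AUCplasma(1)+AUCplasma(prodrug)].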

A short description of data set [4]: Concentration of compound in Central nervous system; Not detectable. It is filed as ADME, tissue-based.
Data set [5] is described as follows: Conversion rate by hydrolysis of compound […] after 2 hr at a pH of 1.0; Not detectable. Format: ADME, cell-free. Particulars: pH 1, 2 h. Put shortly: as §1
Data set [6] in a line: Conversion rate by hydrolysis of compound in plasma after 4 hr at a pH of 7.4; Not detectable. It is filed as ADME, cell-free. Particulars: pH 7.4, 4 h.
The nature of data set [7]: Plasma concentration (AUC) was determined; Not detectable. Format: ADME, cell-free.
Data set [8] in a line: Conversion rate by hydrolysis of compound in plasma after 6 h; Not detectable. It is filed as ADME, cell-free.

Take `C[C@H](Cc1c[nH]cn1)/N=C(\c1ccccc1)c1cc(F)ccc1O`: the metabolised at 4 h in data set [1] stood at 15.4%. Moreover, in data set [2], the metabolised at 2 h turned out to be 30%. In data set [3], the metabolised at 6 h is 24%.

For `C[C@H](Cc1c[nH]cn1)/N=C(/c1cc(F)ccc1O)c1cccc2ccccc12`, the “concentration in CNS” value in data set [4] is reported as “Not detectable”. Moreover, the metabolised at 4 h in data set [1] stood at 1.3%. Also, in data set [2], the metabolised at 2 h came to 0.2%. Also, the metabolised at 6 h in data set [3] stood at 11%.

Turning to `C[C@H](Cc1c[nH]cn1)N=C(c1ccccc1O)c1ccccc1O`, in data set [4], the “concentration in CNS” value is “Not detectable”. Moreover, the Conversion rate result in data set [5] and in data set [6] was “Not detectable” each time.

Regarding `COc1ccc(/C(=N/[C@H](C)Cc2c[nH]cn2)c2ccccc2)c(O)c1`, the “concentration in CNS” value in data set [4] is “Not detectable”. Also, the metabolised at 4 h in data set [1] is 6%. Moreover, the metabolised at 2 h in data set [2] worked out at 3%. In data set [7], the AUC entry was “Not detectable”.

`Cc1cc(O)c(/C(=N/[C@H](C)Cc2c[nH]cn2)c2ccccc2)cc1Cl`: in data set [4], the “concentration in CNS” value is “Not detectable”. The metabolised at 4 h in data set [1] worked out at 2.8%. For the same molecule, in data set [2], the metabolised at 2 h turned out to be 5.6%. In addition, the metabolised at 6 h in data set [3] turned out to be 41%.

In the case of `C[C@H](Cc1c[nH]cn1)/N=C(\c1ccc(F)cc1)c1ccccc1O`, the metabolised at 2 h in data set [2] was determined as 20.1%. Moreover, the metabolised at 6 h in data set [3] amounted to 26%.

Regarding `C[C@@H]1Cc2[nH]cnc2C(c2ccccc2O)N1` (some centres undefined), in data set [8], the Conversion rate result is recorded as “Not detectable”. In data set [4], the “concentration in CNS” value is recorded as “Not detectable”. Besides, in data set [2], the metabolised at 2 h was 0.2%. The AUC result in data set [7] was “Not detectable”.

Consider `C[C@H](Cc1c[nH]cn1)/N=C(\c1ccc(F)cc1)c1cc(F)ccc1O`, for which, in data set [1], the metabolised at 4 h was 33.8%. The metabolised at 2 h in data set [2] worked out at 63.8%. Also, in data set [3], the metabolised at 6 h was determined as 45%.

Consider `C[C@H](Cc1c[nH]cn1)/N=C(\c1ccc(Cl)cc1)c1ccccc1O`, for which the metabolised at 2 h in data set [2] is 18.3%. For the same molecule, the metabolised at 6 h in data set [3] worked out at 28%.

Consider `C[C@H](Cc1c[nH]cn1)/N=C(\c1ccccc1)c1ccccc1O`, for which the “concentration in CNS” value in data set [4] is recorded as “Not detectable”. The metabolised at 2 h in data set [2] came out at 14.1%. Also, in data set [3], the metabolised at 6 h was found to be 14%.

In the case of `C[C@H](Cc1c[nH]cn1)/N=C(\c1ccc(Cl)cc1)c1cc(F)ccc1O`, in data set [1], the metabolised at 4 h was 15.2%. Further, the metabolised at 2 h in data set [2] turned out to be 62%. Moreover, the metabolised at 6 h in data set [3] was 42%.

Regarding `C[C@H](Cc1c[nH]cn1)/N=C(\c1ccccc1)c1cc(Br)ccc1O`, the metabolised at 4 h in data set [1] turned out to be 16.6%. In data set [2], the metabolised at 2 h is 34.6%. In addition, the metabolised at 6 h in data set [3] turned out to be 31%.

Turning to `Cc1ccc(O)c(/C(=N/[C@H](C)Cc2c[nH]cn2)c2ccccc2)c1`, the “concentration in CNS” value in data set [4] is listed as “Not detectable”. The metabolised at 2 h in data set [2] is 11.9%. In data set [3], the metabolised at 6 h stood at 29%.

As to `C[C@H](Cc1c[nH]cn1)/N=C(\c1ccccc1)c1cc(F)cc(Cl)c1O`, the metabolised at 4 h in data set [1] was determined as 19.6%. Moreover, the metabolised at 2 h in data set [2] turned out to be 79.3%. In addition, the metabolised at 6 h in data set [3] is 28%.

As to `C[C@H](Cc1c[nH]cn1)/N=C(\c1ccc(F)cc1)c1cc(Cl)ccc1O`, in data set [1], the metabolised at 4 h worked out at 26%. Further, the metabolised at 2 h in data set [2] was found to be 67.1%. In addition, the metabolised at 6 h in data set [3] amounted to 40%.

`C[C@H](Cc1c[nH]cn1)/N=C(\c1ccccc1)c1cc(Cl)ccc1O`: the “concentration in CNS” value in data set [4] is given as “Not detectable”. For the same molecule, the metabolised at 4 h in data set [1] is 23.2%. For the same molecule, the metabolised at 2 h in data set [2] came to 46.9%. For the same molecule, in data set [3], the metabolised at 6 h was found to be 33%.

Turning to `C[C@H](Cc1c[nH]cn1)/N=C(\c1ccc(Cl)cc1)c1cc(Cl)ccc1O`, the metabolised at 4 h in data set [1] worked out at 16.2%. For the same molecule, in data set [2], the metabolised at 2 h worked out at 62.7%. For the same molecule, in data set [3], the metabolised at 6 h was found to be 58%.

Source of the values: ChEMBL document CHEMBL1128461, “Synthesis, X-ray crystallography, and pharmacokinetics of novel azomethine prodrugs of (R)-alpha-methylhistamine: highly potent and selective histamine H3 receptor agonists” (J Med Chem, 1995).
